# Experimental data: ChEMBL document CHEMBL4480414, “Design and total synthesis of (-)-codonopsinine, (-)-codonopsine and codonopsinine analogues by O-(2-oxopyrrolidin-5-yl)trichloroacetimidate as amidoalkylating agent with improved antimicrobial activity via solid lipid nanoparticle formulations” (Bioorg Med Chem, 2019)
# Active and inactive are the calls of the source. No cut-off for these calls is given here.
# Experiments:
# [1] = test system: Candida albicans; assay: Antimicrobial activity against Candida albicans ATCC 10231 at 380 ug by Kirby-Bauer disk diffusion test; type: functional, organism-based
# Summary of the method: (§1)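 Modified Kirby-Bauer disc diffusion on Muller-Hinton agar. Inhibition-zone diameter, disc diameter included, measured with a ruler from under the plate and recorded in mm.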
# [2] = Dissolution of the compound in phosphate buffer at pH 6.8 measured over 12 hrs using solid lipid nanoparticle formulation by dialysis bag diffusion method; type: physicochemical; conditions: artificial membrane, pH 6.8, 12 h
# Summary of the method: (§2)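 SLNs made by hot emulsification-ultrasonication with Compritol as lipid and 3% Pluronic F68 aqueous phase. Homogenized at 10,000 rpm and 75 °C for 15 min, then probe-sonicated 10 min.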
# [3] = Dissolution of the compound in phosphate buffer at pH 6.8 measured within 2 hrs by dialysis bag diffusion method; type: physicochemical; conditions: artificial membrane, pH 6.8, 2 h
# Summary of the method: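 Formula or compound suspension (3 ml) in 12 kDa MWCO dialysis bags, in 500 ml enzyme-free phosphate buffer pH 6.8, 37 °C, 50 rpm. 5 ml samples taken with replacement over 12 h. Cumulative % release determined by UV absorbance against a calibration curve.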
# [4] = Permeability of the compound in simulated dialysis membrane at pH 6.8 measured within 6 hrs by Franz diffusion cell-based spectrophotometric method; type: ADME, cell membranes; conditions: artificial membrane, pH 6.8, 6 h
# Summary of the method: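 Franz cell with dialysis membrane. 1 ml of SLN formula or compound suspension in the donor chamber; receptor holds phosphate buffer pH 6.8 at 37 °C, magnetically stirred. Receptor sampled with replacement over 6 h; concentration by UV absorbance against a calibration curve.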
# [5] = Permeability of the compound in simulated dialysis membrane at pH 6.8 measured within 6 hrs using solid lipid nanoparticle formulation by Franz diffusion cell-based spectrophotometric method; type: ADME, cell membranes; conditions: artificial membrane, pH 6.8, 6 h; summary of the method: as §2
# [6] = test system: Staphylococcus aureus; assay: Antimicrobial activity against Staphylococcus aureus ATCC 29213 assessed as diameter of inhibition zone at 380 ug by Kirby-Bauer disk diffusion test; type: functional; conditions: for zone of inhibition at 380 µg/disc: read-out: DIZ; summary of the method: as §1
# [7] = test system: Staphylococcus aureus; assay: Antimicrobial activity against Staphylococcus aureus ATCC 29213 measured after 18 hrs by broth microdilution method; type: functional; conditions: ATCC 29213, 18 h
# Summary of the method: (§3)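 Broth microdilution in 96-well plates. Compound stock 10 mg/ml in DMSO, two-fold serial dilutions from final 1024 to 0.5 µg/ml in water plus double-strength nutrient broth. Inoculum from direct colony suspension in saline adjusted to 0.5 McFarland, final 5 × 10⁵ CFU per well, used within 15 min. Positive and negative control rows.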
# [8] = test system: Escherichia coli; assay: Antimicrobial activity against Escherichia coli ATCC 25922 measured after 18 hrs by broth microdilution method; type: functional; conditions: ATCC 25922, 18 h; summary of the method: as §3
# [9] = test system: Klebsiella pneumoniae; assay: Antimicrobial activity against Klebsiella pneumoniae ATCC 700603 measured after 18 hrs by broth microdilution method; type: functional; conditions: Klebsiella pneumoniae, 700603, 18 h; summary of the method: as §3
# [10] = test system: Proteus mirabilis; assay: Antimicrobial activity against Proteus mirabilis ATCC 14153 measured after 18 hrs by broth microdilution method; type: functional; conditions: ATCC 14153, 18 h; summary of the method: as §3
# [11] = test system: Pseudomonas aeruginosa; assay: Antimicrobial activity against Pseudomonas aeruginosa ATCC 27853 measured after 18 hrs by broth microdilution method; type: functional; conditions: ATCC 27853, 18 h; summary of the method: as §3
# [12] = test system: Acinetobacter baumannii; assay: Antimicrobial activity against clinical isolate of Acinetobacter baumannii measured after 18 hrs by broth microdilution method; type: functional; summary of the method: as §3
# [13] = test system: Candida albicans; assay: Antimicrobial activity against Candida albicans ATCC 10231 measured after 18 hrs by broth microdilution method; type: functional; conditions: ATCC 10231, 18 h; summary of the method: as §3
# [14] = test system: Staphylococcus aureus; assay: Antimicrobial activity against Staphylococcus aureus ATCC 29213 measured after 18 hrs using solid lipid nanoparticle formulation by broth microdilution method; type: functional; conditions: ATCC 29213, 18 h; summary of the method: as §3
# [15] = test system: Escherichia coli; assay: Antimicrobial activity against Escherichia coli ATCC 25922 measured after 18 hrs using solid lipid nanoparticle formulation by broth microdilution method; type: functional; conditions: ATCC 25922, 18 h; summary of the method: as §3
# [16] = test system: Klebsiella pneumoniae; assay: Antimicrobial activity against Klebsiella pneumoniae ATCC 700603 measured after 18 hrs using solid lipid nanoparticle formulation by broth microdilution method; type: functional; conditions: Klebsiella pneumoniae, 700603, 18 h; summary of the method: as §3
# [17] = test system: Proteus mirabilis; assay: Antimicrobial activity against Proteus mirabilis ATCC 14153 measured after 18 hrs using solid lipid nanoparticle formulation by broth microdilution method; type: functional; conditions: ATCC 14153, 18 h; summary of the method: as §3
# [18] = test system: Pseudomonas aeruginosa; assay: Antimicrobial activity against Pseudomonas aeruginosa ATCC 27853 measured after 18 hrs using solid lipid nanoparticle formulation by broth microdilution method; type: functional; conditions: ATCC 27853, 18 h; summary of the method: as §3
# [19] = test system: Acinetobacter baumannii; assay: Antimicrobial activity against clinical isolate of Acinetobacter baumannii measured after 18 hrs using solid lipid nanoparticle formulation by broth microdilution method; type: functional; summary of the method: as §3
# [20] = test system: Candida albicans; assay: Antimicrobial activity against Candida albicans ATCC 10231 measured after 18 hrs using solid lipid nanoparticle formulation by broth microdilution method; type: functional; conditions: ATCC 10231, 18 h; summary of the method: as §3
SMILES,Activity [1],Activity [2],Activity [3],permeability [4],permeability [5],MIC [7],MIC [8],MIC [9],MIC [10],MIC [11],MIC [12],MIC [13],MIC [14],MIC [15],MIC [16],MIC [17],MIC [18],MIC [19],MIC [20],zone of inhibition at 380 µg/disc [6],other results
COc1ccc([C@@H]2[C@@H](O)[C@H](O)[C@@H](C)N2C)cc1OC,inactive,93.2%,87.8%,67.2%,100%,32 µg/mL,64 µg/mL,> 1020 µg/mL,> 1020 µg/mL,> 1020 µg/mL,> 1020 µg/mL,> 1020 µg/mL,32 µg/mL,256 µg/mL,> 1020 µg/mL,> 1020 µg/mL,> 1020 µg/mL,> 1020 µg/mL,> 1020 µg/mL,,growth inhibition (GI) [6]: Active
Cc1ccc([C@@H]2[C@@H](O)[C@H](O)[C@@H](C)N2C)cc1,inactive,90.1%,100%,56.3%,100%,> 1020 µg/mL,128 µg/mL,1020 µg/mL,1020 µg/mL,1020 µg/mL,256 µg/mL,> 1020 µg/mL,1020 µg/mL,512 µg/mL,512 µg/mL,512 µg/mL,1020 µg/mL,64 µg/mL,> 1020 µg/mL,,
COc1ccc([C@@H]2[C@@H](O)[C@H](O)[C@@H](C)N2C)c(F)c1,inactive,90.2%,96.7%,59.1%,100%,≤ 0.5 µg/mL,4 µg/mL,> 1020 µg/mL,> 1020 µg/mL,> 1020 µg/mL,512 µg/mL,> 1020 µg/mL,≤ 0.5 µg/mL,16 µg/mL,1020 µg/mL,> 1020 µg/mL,> 1020 µg/mL,512 µg/mL,> 1020 µg/mL,30 mm,
COc1ccc([C@@H]2[C@@H](O)[C@H](O)[C@@H](C)N2C)cc1,inactive,93.3%,95.2%,60.7%,100%,≤ 0.5 µg/mL,128 µg/mL,> 1020 µg/mL,128 µg/mL,1020 µg/mL,> 1020 µg/mL,> 1020 µg/mL,≤ 0.5 µg/mL,64 µg/mL,1020 µg/mL,64 µg/mL,> 1020 µg/mL,256 µg/mL,> 1020 µg/mL,32 mm,
